tim10-1 inh = growth inhibitors of tim10-1 mutant yeast, primary screen, luminescence, uHTS. inhibition, % at 20 µM. AID 463190, 2010. S. cerevisiae tim10-1 ts strain growth, BacTiter-Glo, 24 h. hit rate 2.2% among 330,000;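 active = inhibition of at least 40%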;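 also: mutant grown at 25 °C; 0% = DMSO wells with yeast and 100% = wells holding no yeast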
TIM10 inh = growth inhibitors of isogenic TIM10 control yeast, primary screen, counter-screen for tim10-1 yeast inhibitor project, luminescence, uHTS; S. cerevisiae TIM10 strain growth, BacTiter-Glo luminescence, 24 h; AID 463195, 2010; hit rate 1.4% among 330,000; inhibition, % at 10 µM;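 active = inhibition of 40% or more at the single tested concentration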;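 also: wild-type TIM10 isogenic control strain grown at permissive 25 °C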
tim23-1 inh = growth inhibitors of tim23-1 mutant yeast, primary screen, luminescence, uHTS; hit rate 1.3% among 330,000; inhibition, % at 20 µM; S. cerevisiae tim23-1 growth, BacTiter-Glo luminescence, 24 h;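 active = growth inhibition of the mutant yeast at or above 50%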;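 also: temperature-sensitive mutant grown at 25 °C; plate controls were DMSO-treated mutant yeast for no effect and medium wells lacking yeast for full effect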
CHOP UPR activ = activators of apoptotic CHOP UPR arm, primary screen, cell-based, CHO-CHOP luciferase reporter, luminescence, uHTS; UPR activation; percent of tunicamycin response over DMSO baseline; activation, % at 10 µM; hit rate 0.34% among 330,000; AID 449763, 2010;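 active = at 10 µM dose, activation of 40% or more, normalized to positive control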;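 also: 100% = tunicamycin at 10 µg/mL and 0% = DMSO alone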
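Evaluation: % reporter activation, DMSO baseline versus tunicamycin full activation; System: CHO-CHOP luciferase reporter cell line; Input: 500 cells/well; Incubation: 6 h compound treatment, 37 °C; Measured by: Steady-Glo luciferase luminescence; Dosing: one dose, 10 µM in 0.5% DMSO; Buffer or medium: F12 medium, 10% FBS; Benchmarks: positive tunicamycin 10 µg/mL, negative DMSO alone.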
UPR XBP1 act = activators of adaptive XBP1 UPR arm, primary screen, cell-based, CHO-XBP1 luciferase reporter, luminescence, uHTS; IRE1-XBP1 UPR activation; percent of tunicamycin response, DMSO as zero; activation, % at 20 µM; hit rate 0.33% among 330,000; AID 463104, 2010;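 active = versus positive control, 20 µM dose yields 30% or more activation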;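 also: 100% = tunicamycin at 10 µg/mL and 0% = DMSO only wells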
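Assay system: IRE1-XBP1 luciferase reporter CHO line. Input: 1000 cells/well. Buffer or medium: F12 with 10% serum. Doses: 20 µM, 1% DMSO. Times: overnight seeding at 37 °C, 6 h compound treatment at 37 °C. Technique: Steady-Glo luciferase glow luminescence, 10 min after reagent addition.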
TIM10 conf = growth inhibitors of wild-type TIM10 yeast, confirmation, counter-screen for tim10-1 synthetic lethality project, single concentration, luminescence, S. cerevisiae. S. cerevisiae tim10 strain growth, BacTiter-Glo luminescence, 24 h. AID 463215, 2010. hit rate 63% among 4,600. inhibition, % at 10 µM. shares compounds with TIM10 inh;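 active = inhibition of yeast growth at or above a set limit in either of two replicates at 10 µM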;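 also: this counterscreen used the strain with wild-type TIM10; 0% = yeast with DMSO and 100% = medium wells lacking yeast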
Starred values were filed as active, the others as inactive. Most compounds without a hit are left out; they make up all but 3.9% or so of the library.

COCCSc1nnc(NC(=O)c2ccco2)s1 was read as tim10-1 inh 6.1, TIM10 inh 67.3*, tim23-1 inh 15.9, CHOP UPR activ 0.1, UPR XBP1 act -1.5 and TIM10 conf 12.1.
For CCOC(=O)c1cnn(-c2ccc(NS(=O)(=O)c3ccc(Cl)cc3)cc2)c1C(F)(F)F the results were tim10-1 inh 26.7, TIM10 inh 52.2*, tim23-1 inh 27.7, CHOP UPR activ -1.3, UPR XBP1 act -0.2 and TIM10 conf 6.5.
Screening Cc1ccc(NC(=O)c2cccs2)cc1[N+](=O)[O-] returned tim10-1 inh 17.8, TIM10 inh 44.9*, tim23-1 inh 36.2, CHOP UPR activ 3.8, UPR XBP1 act -0.8 and TIM10 conf 12.1.
CC12CCC(C(=O)NCc3ccc4c(c3)OCO4)(C(=O)C1=O)C2(C)C (centres undefined) was read as tim10-1 inh 34.5, TIM10 inh 41.3*, tim23-1 inh 26.7, CHOP UPR activ 0.8, UPR XBP1 act 0.8 and TIM10 conf 1.1.
Screening CSCCC(NC(=O)c1ccccc1Br)C(=O)NNC(=O)c1ccncc1 (centres undefined) returned tim10-1 inh -20.1, TIM10 inh 5.3, tim23-1 inh -9.5, CHOP UPR activ 1.2 and UPR XBP1 act -4.4.
Screening CC(=O)c1cc2c(cc1N/C(=N/S(=O)(=O)c1ccc(C)cc1)c1ccccc1)OCO2 returned tim10-1 inh 25.7, TIM10 inh 42.7*, tim23-1 inh 30.4, CHOP UPR activ -1.4, UPR XBP1 act -0.5 and TIM10 conf 2.1.
`NC(=O)c1nsc(C(=O)N(c2ccccc2F)C(C(=O)NCc2ccccc2)c2ccc(O)cc2)c1N` (centres undefined) gave tim10-1 inh -7.1, TIM10 inh 95.6*, tim23-1 inh -4.5, CHOP UPR activ 3.5, UPR XBP1 act 0.9 and TIM10 conf 7.6.
CCN=c1scc(-c2ccccc2)n1/N=C/c1ccccn1 was read as tim10-1 inh 35.7, TIM10 inh 45.3*, tim23-1 inh 34.7, CHOP UPR activ -2.5, UPR XBP1 act 0.9 and TIM10 conf 23.8.
For Cc1cccc(N2CCN(C(c3ccccc3)c3nnnn3C(C)(C)C)CC2)c1C (centres undefined) the results were tim10-1 inh 18.7, TIM10 inh 40.8*, tim23-1 inh 17.3, CHOP UPR activ 15.5, UPR XBP1 act 4.5 and TIM10 conf 4.5.
COc1ccc(-c2nn(-c3ccccc3)cc2C(N)=O)cc1OC was read as tim10-1 inh 2.8, TIM10 inh 0.6, tim23-1 inh 14.7, CHOP UPR activ 0.2 and UPR XBP1 act -3.0.
For CC(C)(C)n1cnc2cc(NC(=O)c3ccccc3)ccc21 the results were tim10-1 inh -1.1, TIM10 inh 57.9*, tim23-1 inh 49.4, CHOP UPR activ 3.1, UPR XBP1 act -4.2 and TIM10 conf 64.3*.
Screening NC(=O)c1ccc(-c2nnn(CC(=O)N(C3CCCC3)C3CCS(=O)(=O)C3)n2)cc1 (centres undefined) returned tim10-1 inh -1.3, TIM10 inh -7.2, tim23-1 inh 3.7, CHOP UPR activ 1.3 and UPR XBP1 act 0.9.
Screening Cc1ccc(OCC(O)CNC2CCCC2)c(C)c1 (centres undefined) returned tim10-1 inh 2.4, TIM10 inh -1.1, tim23-1 inh -4.6, CHOP UPR activ -1.3 and UPR XBP1 act -2.4.
`COc1ccccc1C(=O)Nc1ccc2nc3n(c(=O)c2c1)CCCC3` gave tim10-1 inh 20.7, TIM10 inh 5.4, tim23-1 inh 26.4, CHOP UPR activ 0.0 and UPR XBP1 act -1.5.
Screening CNc1nc(N)c([N+](=O)[O-])c(Nc2ccccc2OC)n1 returned tim10-1 inh 27.0, TIM10 inh 43.7*, tim23-1 inh 32.8, CHOP UPR activ 1.9, UPR XBP1 act 27.0 and TIM10 conf 52.2*.
Cc1cccc(N2CCN(C(=O)c3ccccc3SCC(=O)N3CCCC3)CC2)c1C was read as tim10-1 inh -2.1, TIM10 inh 6.2, tim23-1 inh 9.1, CHOP UPR activ -1.9 and UPR XBP1 act 0.4.
Screening CC(C)Cc1csc(NC(=O)c2ccccc2Cl)c1C(=O)O returned tim10-1 inh 12.0, TIM10 inh 5.6, tim23-1 inh 9.5, CHOP UPR activ -1.0 and UPR XBP1 act -3.4.
For N#C[C@H]1C2OC2c2ccccc2N1C(=O)c1ccccc1 (some centres undefined) the results were tim10-1 inh -12.6, TIM10 inh 8.4, tim23-1 inh 7.4, CHOP UPR activ -2.2 and UPR XBP1 act -1.8.
For COc1ccc(O)c(/C=C(\C#N)C(=O)Nc2ccccn2)c1 the results were tim10-1 inh 3.8, TIM10 inh 7.8, tim23-1 inh 6.2, CHOP UPR activ 7.0 and UPR XBP1 act -2.4.
Cc1sc2ncnc(N3CCCCC3)c2c1C was read as tim10-1 inh 19.5, TIM10 inh 4.5, tim23-1 inh 39.5, CHOP UPR activ -1.2 and UPR XBP1 act 1.2.
Screening COc1ccc(N2C(=O)CC(Sc3nc(C)cc(C)c3C#N)C2=O)cc1 (centres undefined) returned tim10-1 inh 30.3, TIM10 inh 41.7*, tim23-1 inh 30.7, CHOP UPR activ 0.7, UPR XBP1 act -1.8 and TIM10 conf 28.4*.
NC(=O)COc1ccc(C(=O)NCC2(N3CCOCC3)CCCCC2)cc1 was read as tim10-1 inh -1.9, TIM10 inh 5.6, tim23-1 inh 6.3, CHOP UPR activ 1.8 and UPR XBP1 act -3.5.
CCOC(=O)C1=CN(Cc2ccco2)S(=O)(=O)N(CC)C1c1ccc(C(F)(F)F)cc1 (centres undefined) was read as tim10-1 inh 29.0, TIM10 inh 4.4, tim23-1 inh 49.6, CHOP UPR activ 1.7 and UPR XBP1 act 4.0.
CCCCCn1c(CCNC(=O)c2cccs2)nc2ccccc21 was read as tim10-1 inh 37.6, TIM10 inh 41.2*, tim23-1 inh 47.7, CHOP UPR activ 0.2, UPR XBP1 act 1.7 and TIM10 conf 30.8.
Screening C=CCN1C(=O)/C(=C2/Sc3ccc(OC)cc3N2C)SC1=Nc1ccccc1 returned tim10-1 inh -9.8, TIM10 inh 0.5, tim23-1 inh -27.0, CHOP UPR activ 1.2 and UPR XBP1 act 10.3.
`O=C(Nc1ccc2c(c1)ncn2-c1ccccc1)c1ccco1` gave tim10-1 inh 29.2, TIM10 inh 51.4*, tim23-1 inh 28.0, CHOP UPR activ 2.3, UPR XBP1 act 2.9 and TIM10 conf 49.6*.
O=C(Nc1cccnc1)C(Cc1ccccc1)n1cccc1 (centres undefined) was read as tim10-1 inh 16.0, TIM10 inh 3.9, tim23-1 inh 3.7, CHOP UPR activ 1.0 and UPR XBP1 act -0.8.
